Assay outcomes from PubChem.
ADAM17 inh: ADAM17 inhibitors, primary screen, biochemical, QFRET; Disintegrin and metalloproteinase domain-containing protein 17 (Homo sapiens), P78536; recombinant ADAM17, EDANS/DABCYL FRET peptide cleavage; inhibition, % at 6.95 µM; 370,000 tested, 0.83% active; AID 720648, 2013;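 active = inhibition above the mean of compounds lying between control limits plus 3 SD, set per campaign, cut at about 8.5% in these data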;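 also: 0% = DMSO-only wells as the low control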
FAS TE block: FAS thioesterase domain inhibitors, primary screen, biochemical, fluorescence intensity, uHTS | 360,000 tested, 0.67% active | recombinant FAS-TE, OMFH fluorogenic substrate, fluorescence endpoint | Fatty acid synthase (Homo sapiens), P49327 | AID 602261, 2012 | inhibition, % at 15 µM;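 active = compounds whose normalised, plate-corrected inhibition of enzyme fluorescence in the single-dose primary screen is 50% or more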;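 also: 0% = DMSO with enzyme and 100% = substrate without enzyme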
NRP1-CendR mod: modulators of CendR peptide binding to NRP-1, primary screen, biochemical, fluorescence polarization, uHTS; 360,000 tested, 0.85% active; AID 602438, 2012; inhibition, % at 25 µM; FAM-RPARPAR peptide binding to NRP-1;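 active = inhibition or corrected inhibition above about 18%, plus a signal ratio from 0.5 to 1.5, limit read from the data, passing the limit was not always enough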
Target sequence (O14786 whole entry, looked up): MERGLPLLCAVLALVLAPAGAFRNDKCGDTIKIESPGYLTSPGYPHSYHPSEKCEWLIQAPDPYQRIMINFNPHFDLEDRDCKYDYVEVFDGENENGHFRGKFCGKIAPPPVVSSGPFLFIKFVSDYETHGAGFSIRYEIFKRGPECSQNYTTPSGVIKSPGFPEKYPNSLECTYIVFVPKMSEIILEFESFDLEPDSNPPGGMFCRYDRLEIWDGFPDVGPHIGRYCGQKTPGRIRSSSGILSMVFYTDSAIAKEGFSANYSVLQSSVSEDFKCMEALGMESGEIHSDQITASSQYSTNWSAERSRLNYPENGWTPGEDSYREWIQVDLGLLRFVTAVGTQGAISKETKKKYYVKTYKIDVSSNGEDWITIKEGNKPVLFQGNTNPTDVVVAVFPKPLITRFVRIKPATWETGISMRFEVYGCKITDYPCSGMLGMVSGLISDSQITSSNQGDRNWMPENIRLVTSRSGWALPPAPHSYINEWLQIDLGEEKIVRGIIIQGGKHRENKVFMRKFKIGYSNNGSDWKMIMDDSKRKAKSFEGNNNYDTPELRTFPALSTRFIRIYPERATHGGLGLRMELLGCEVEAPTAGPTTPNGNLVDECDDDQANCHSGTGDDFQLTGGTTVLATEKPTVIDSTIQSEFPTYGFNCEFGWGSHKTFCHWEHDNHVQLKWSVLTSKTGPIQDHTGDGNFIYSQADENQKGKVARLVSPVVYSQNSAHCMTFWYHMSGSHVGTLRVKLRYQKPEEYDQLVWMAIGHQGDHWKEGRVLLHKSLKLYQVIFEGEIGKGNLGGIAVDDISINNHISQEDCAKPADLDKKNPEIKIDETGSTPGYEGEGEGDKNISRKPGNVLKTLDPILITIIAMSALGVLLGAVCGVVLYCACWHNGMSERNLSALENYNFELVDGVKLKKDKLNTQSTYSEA
CaV13 FRET inh: Disruptors of the CACNA1D IQ motif to Ca2+-dependent inactivation inhibitor domain association, primary screening, Förster resonance energy transfer in intact living …; HEK cells, CFP/YFP FRET ICDI-IQ, plate reader, 10 min; percent FRET-ratio fall versus neutral wells; inhibition, % at 12.3 µM; 340,000 tested, 0.098% active; AID 743397;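 active = mean replicate inhibition of at least 30% and at least 1% of replicates passing that level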;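 also: 0% = median of the neutral control wells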
ADAM10 inh: human ADAM10 inhibitors, primary screen, biochemical, QFRET, HTS. recombinant ADAM10, EDANS/DABCYL FRET peptide cleavage, 3 h. inhibition, % at 7 µM. 370,000 tested, 0.62% active;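 active = inhibition above a per-campaign cutoff equal to the mean of compounds falling between control-based bounds plus 3 SD, cut at about 20% in these data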;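 also: 0% = DMSO wells while the 100% control is not disclosed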
Arr AP2 block: inhibitors of beta-arrestin/AP2 binding, primary screen, biochemical, GPCR trafficking, flow cytometry. beta-arrestin 1 C-terminal peptide binding to AP2 beta2-adaptin appendage (human). FITC-arrestin peptide / GST-AP2 beads; AP2 beta2 appendage carries R879A mutation. inhibition, % at 10 µM. 340,000 tested, 0.31% active;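 active = inhibition above a set limit, near 3 SD of compounds lacking own fluorescence, cut at about 54% in these data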;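 also: plate controls were DMSO wells for no effect and 5 µM unlabelled arrestin peptide for full effect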
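System: GST-AP2 R879A bound to glutathione beads, E. coli-expressed. Also added: 50 nM FITC-arrestin peptide. Schedule: compound with beads 12 min RT, then probe 1 h RT. Signal: bead flow cytometry, FITC channel. Read-out basis: percent response.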
ADAM10 counter: ADAM10 inhibitors, counter-screen for ADAM17 exosite inhibitor project, biochemical, FRET, human ADAM10 | AID 743256, 2014 | inhibition, % at 6.95 µM | shares compounds with ADAM17 inh | 2,900 tested, 47% active | recombinant ADAM10, EDANS/DABCYL FRET peptide cleavage, 3 h;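 active = mean inhibition over the triplicate runs exceeds the activity threshold set in the earlier primary screen, cut at about 20% in these data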;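 also: 0% = DMSO wells and 100% = marimastat wells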
ADAM17 confirm: ADAM17 inhibitors, hit retest, confirmation, biochemical, QFRET peptide cleavage. shares compounds with ADAM17 inh. recombinant ADAM17, EDANS/DABCYL QFRET peptide cleavage. inhibition, % at 6.95 µM. 2,900 tested, 65% active. AID 743257, 2014;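 active = mean inhibition across replicates above the hit cutoff set in the primary screen, cut at about 8.5% in these data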;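 also: 0% = DMSO wells and 100% = marimastat wells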
Active calls of the source: *; . = no result shown. This is a sample that favours compounds with a hit; in the whole collection about 2.9% have one here.

SMILES	ADAM17 inh	FAS TE block	NRP1-CendR mod	CaV13 FRET inh	ADAM10 inh	Arr AP2 block	ADAM10 counter	ADAM17 confirm
COC(=O)C[C@H]1CC[C@H]2[C@H](COc3ccc(NC(=O)Nc4ccccc4F)cc3C(=O)N2C)O1	0	.	.	.	2	.	.	.
COc1ccccc1C1N(c2ccc(Cl)cc2)C(=O)C2CCCN21 (centres undefined)	9.8*	-10	-31	.	6	-6	-7	3
Cc1cc(C)nc(NS(=O)(=O)c2ccc(NC(=O)C3(c4ccc([N+](=O)[O-])cc4)CCCC3)cc2)n1	0	-2	5	-18	0	13	.	.
CC(/C=C/C=C/c1ccccc1)=N\NC(=O)c1cccnc1	-5	-7	-3	-2	-4	41	.	.
C=CC[C@@H](Cc1ccc(F)cc1)C(=O)OC[C@@H]1CCCN1C(=O)[C@H](CC=C)CC(=O)N(CCO)Cc1ccccc1	10*	18	11	.	19	.	6	7
Cn1cc(C(=O)N/N=C/C2=C(N3CCOCC3)C(=C\c3ccccc3)/CC2)ccc1=O	-8	-4	-37	-5	-17	1	.	.
Cc1cnc(C(=O)OC(C)C(=O)Nc2ccc3c(c2)OCCO3)cn1 (centres undefined)	9.9*	-4	0	-10	8	-4	5	14*
CC(C)C[C@@H](CN)NC(=O)c1nc[nH]c1C(=O)N[C@@H](CC(C)C)C(=O)CNC[C@H](C)NC(=O)c1nc[nH]c1C(=O)N[C@@H](CC(=O)O)C(=O)O	-6	-11	-6	-7	-15	3	.	.
CCC(C)NC(=O)CSc1nnc(-c2cc(OC)c(OC)c(OC)c2)o1 (centres undefined)	2	.	.	.	0	.	.	.
O=C(CSc1nnc(-c2cccs2)n1Cc1ccco1)Nc1ccc(OCc2ccccc2)cc1	9.4*	.	.	.	17	.	23*	12*
CCOC(=O)C1=CN(Cc2cccc(F)c2)S(=O)(=O)NC1c1ccc2ccccc2c1 (centres undefined)	9.8*	23	2	-6	20	-20	15	11*
Cc1ccc(C(O)(C(=O)NNc2ccccn2)c2ccc(C)cc2)cc1	-3	-1	-6	4	1	19	.	.
O=C(CCCc1c[nH]c2ccccc12)Nc1ccc2ccccc2c1	10*	24	0	-19	8	15	1	4
CC1CCC2(CCC(=O)N2C[C@@H](O)c2ccccc2)CC1 (some centres undefined)	-4	.	.	.	-3	.	.	.
Cc1cc(C)c2sc(N(CCN(C)C)C(=O)c3ccc4ccccc4c3)nc2c1	10*	21	6	-3	3	-1	8	8
O=S(=O)(c1ccccc1F)N1CCC(c2nc3ccccc3o2)CC1	9.1*	.	.	.	-3	.	13	4
Oc1c(C(Nc2ccccn2)c2cccnc2)cc(Cl)c2cccnc12 (centres undefined)	11*	-1	2	-63	14	12	26*	16*
COc1cc(NCc2ccccc2)c2ncn(Cc3ccccc3)c2c1	12*	13	-2	-5	15	24	14	7
O=C(CN(C(=O)c1ccc(Cl)cc1Cl)N1C(=O)C2C3C=CC(C3)C2C1=O)c1ccc(F)cc1 (centres undefined)	1	17	-11	-8	4	26	.	.
CCc1ccc(/C=C2/Sc3ccccc3N(CC(=O)NCC3CCCO3)C2=O)cc1 (centres undefined)	8.8*	9	8	-8	8	-2	15	6
C=CCN=C1NC(c2cccc(Cl)c2)C(C(=O)OC)=C(C)N1Cc1ccc(C(F)(F)F)cc1 (centres undefined)	-5	.	.	-8	-2	.	.	.
CCN1C(=O)/C(=C/c2ccc(C)s2)NC1=S	10*	-2	-12	.	14	-8	12	12*
Cc1noc(C)c1NC(=O)Nc1cccc2c1O[C@H](CN(C)S(=O)(=O)c1ccc(F)cc1)[C@@H](C)CN([C@H](C)CO)C2=O	11*	0	3	-4	3	-6	3	2
O=C(CNS(=O)(=O)c1ccccc1)N1CCN(c2ccccn2)CC1	-1	.	.	.	-4	.	.	.
C[C@H](CO)N1C[C@H](C)[C@@H](CN(C)C(=O)CCC(F)(F)F)OCc2cn(nn2)CCCC1=O	-2	.	.	-4	5	.	.	.
SMILES	ADAM17 inh	FAS TE block	NRP1-CendR mod	CaV13 FRET inh	ADAM10 inh	Arr AP2 block	ADAM10 counter	ADAM17 confirm
O=C(CCNS(=O)(=O)c1ccccc1C(F)(F)F)N1CCN(C(c2ccccc2)c2ccccc2)CC1	8.9*	28	4	.	9	31	30*	18*
CCOc1ccc(CN(C)C(=O)c2ccc(S(=O)(=O)N(C)c3ccccc3OC)cc2)cc1	18*	21	-9	-2	16	-1	4	5
COc1ccc(CNC(=O)C2(CC3CC(c4ccccc4)=NO3)CCN(C(=O)C3(C)CC3)CC2)cc1 (centres undefined)	8.7*	-6	11	-5	7	-2	1	5
O=S(=O)(c1cccc(Cl)c1)N1CCN(S(=O)(=O)c2ccc3c(c2)OCCO3)CC1	10*	-2	20	-1	12	13	6	6
CC12CCC(C(=O)NNc3ccccc3)(OC1=O)C2(C)C (centres undefined)	-5	-2	-10	3	-9	-1	.	.
CCOC(=O)CC[C@@]1(C(=O)OCC)C[C@@H](CC(=O)N2CCN(C(=O)c3ccco3)CC2)C(=O)N2CCCC=C21	3	.	.	.	4	.	.	.
CCOC(=O)[C@H]1[C@H]2COc3cc(OC)ccc3[C@@H]2N2C(=O)N(c3cccc(F)c3)C(=O)[C@@]12C	3	15	13	-6	16	-13	.	.
O=C(Nc1ccc(Cl)cc1Cl)OC1CCC12CCC(c1ccccc1)CC2 (centres undefined)	-1	.	.	.	1	.	.	.
